Measurements: paper PMC4005002 (Anti-cancer drugs, 2013)
Several values for one entry are separate records, joined by “and”; a condition that tells them apart may be missing. Equal entries are not always repeated. Where two headings read alike, the source gives them in different places.

What was measured:
[1] = system: children and adolescents with refractory solid tumors; experiment: Phase I dose escalation of Tem in combination with VPA: toxicity; format: in vivo
[2] = Tem pharmacokinetics in whole blood; format: in vivo, human; details: for AUC(0-t): 0 to 24 hours post dose
[3] = system: pediatric patients with recurrent/refractory solid tumors; details: cited from earlier work
[4] = cited from earlier work; for median Cmax: children
HDAC activity in PBMC = experiment: Histone H4 acetylation in peripheral blood mononuclear cells; format: in vivo, human; details: data from subject 6, VPA with Tem
In short: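 PBMC isolated on Ficoll and stored at −80 C. Extracts normalized to cell number were run on SDS-PAGE and blotted with rabbit anti-tetra-acetyl H4 (1:2000) and anti-pan-H4 (1:1000). Scanned blots were quantified.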

[5] = VPA serum/plasma levels during treatment; format: in vivo, human
acetylated H4 = details: phase I study of VPA alone, half of the subjects; cited from earlier work
histone acetylation = details: cited from earlier work

SMILES: CO[C@H]1C[C@@H]2CC[C@@H](C)[C@@](O)(O2)C(=O)C(=O)N2CCCC[C@H]2C(=O)O[C@H]([C@H](C)C[C@@H]2CC[C@@H](OC(=O)C(C)(CO)CO)[C@H](OC)C2)CC(=O)[C@H](C)/C=C(\C)[C@@H](O)[C@@H](OC)C(=O)[C@H](C)C[C@H](C)/C=C/C=C/C=C/1C [Tem, Temsirolimus]
- tolerable dose of Tem with VPA ([1]; IV weekly with VPA PO TID): 35 mg/m^2/week
- MTD of Tem in combination with VPA ([1]; IV weekly, VPA doses dropped using fatigue as endpoint): 35 mg/m2/wk
- dose of Tem well tolerated / likely MTD when combined with VPA ([1]; IV weekly, only 3 patients treated at this dose): 35 mg/m^2
- mucositis at the lower dose ([1]; human, in vivo): mucositis limited to grade 1 or 2, with the exception of one subject with grade 3
- Peak Tem levels, range over patients ([2]; Tem 60 mg/m^2 dose level with VPA, both cycles): 757–1,220 ng/mL
- Tmax ([2]; cycle 5, Tem 35 mg/m^2 IV weekly with VPA, median, N = 2): 30 min
- Tmax ([2]; human, whole blood, iv, 35 mg/m^2): 39.6 min
- AUC(0-t) ([2]; human, whole blood, iv, 35 mg/m^2, AUClast, cycle 1, Tem 35 mg/m^2 IV weekly with VPA, median, N = 3): 7550 ng·h/mL
- AUC(0-t) ([2]; human, whole blood, iv, 60 mg/m^2, AUClast, cycle 1, Tem 60 mg/m^2 IV weekly with VPA, median, N = 2): 8330 ng·h/mL
- half-life ([2]; human, whole blood, iv, T1/2, cycle 5, Tem 60 mg/m^2 IV weekly with VPA, N = 1): 504 min
- MTD of Tem as single agent ([3]; pediatric study): more than 150 mg/m^2 IV/week
- MTD of Tem alone ([3]; phase I pediatric study): 150 mg/m^2
- median Cmax ([4]; Tem 25 mg/m^2 without VPA): 448 ng/mL
- median Cmax ([4]; Tem 75 mg/m^2 without VPA): 442 ng/mL
- Peak Tem levels, range ([4]; children who had received 75 mg/m^2 Tem without VPA): 369 to 630 ng/mL

SMILES: CCCC(CCC)C(=O)O [VPA, Valproic Acid]
- VPA levels with which toxicity seemed to correlate ([1]; Tem plus VPA): > 75 µg/mL
- fatigue attributed to VPA ([1]; in vivo): dose-limiting fatigue
- VPA plasma levels required to inhibit HDAC activity in PBMC (HDAC activity in PBMC): > 70 µg/dL
- concentration at 24 h ([5]; human, plasma, oral): 52000 ng/mL
- VPA level at grade 2 thrombocytopenia ([5]; one patient, resolved after holding VPA for 3 days): 56 µg/mL
- VPA range ([5]; patient 1, Tem 60 mg/m^2): 26–72 (NA) mcg/mL
- VPA level at time of grade 3 toxicity ([5]; patient 2, Tem 60 mg/m^2): 85 µg/mL and 112 µg/mL
- VPA range ([5]; patient 2, Tem 60 mg/m^2): 78 to 112 µg/mL
- VPA level at time of grade 3 toxicity ([5]; patient 3, Tem 60 mg/m^2): 91 µg/mL
- VPA range ([5]; patient 3, Tem 60 mg/m^2): <10 to 91 µg/mL
- VPA level at time of grade 3 toxicity ([5]; patient 4, Tem 35 mg/m^2): 108 µg/mL
- VPA range ([5]; patient 4, Tem 35 mg/m^2): 68 to 108 µg/mL
- VPA level at time of grade 3 toxicity ([5]; patient 5, Tem 35 mg/m^2): 87 µg/mL
- VPA range ([5]; patient 5, Tem 35 mg/m^2): 13 to 87 µg/mL
- VPA level at time of grade 3 toxicity ([5]; patient 6, Tem 35 mg/m^2): 78 µg/mL
- VPA range ([5]; patient 6, Tem 35 mg/m^2): 22 to 78 µg/mL
- VPA level at the time of maximum symptoms (grade 3 bilateral plantar pain) ([5]; subject #5, beginning of 4th month of treatment): 87 µg/mL
- VPA levels associated with increased acetylated H4 (acetylated H4): 55 to 100 µg/mL
- VPA levels needed before acetylation is significantly affected (histone acetylation): greater than 100 mcg/mL
